Measurements pooled from the literature.
Protocols differ between the studies behind these lines.
Target: Tyrosine-protein kinase Srms (SRMS, Homo sapiens, UniProt Q9H3Y6)

`CC1CCCN1c1nccc(-c2cnn3ncccc23)n1` (stereo not shown) gave a remaining binding of 100% (binding; 1 µM).
For `Cc1cnc(Nc2ccc(C(=O)N3CCC(N4CCCC4)CC3)cc2)nc1-c1cc2ccccc2s1`, the remaining binding was 68% (binding; competition with immobilised ligand; 1 µM).
For `C=CC(=O)N1CCC(C(=O)NCC(=O)N2CCN(c3nc(-c4cnc(N)nc4C(F)F)nc(N4CCOCC4)n3)CC2)CC1`, the remaining binding was 72% (binding; competition with immobilised ligand; 1 µM).
For `O=C(N1CCS(=O)(=O)CC1)N1C[C@H](c2ccc(OC(F)(F)F)cc2)C[C@H](c2nc(C3CC3)no2)C1`, the remaining binding was 100% (cell-free assay; competition with immobilised ligand; 1 µM).
`CN(c1nccc(-c2cnn3ncccc23)n1)C1CC1` has a remaining binding of 100% (binding; 1 µM).
For `c1cncc(-c2cccc(Nc3nccc(NC4CCCCC4)n3)c2)c1`, the remaining binding was 71% (binding; competition with immobilised ligand; 10 µM).
`C[C@H]1CCN(c2nccc(-c3cnn4ncccc34)n2)C1` has a remaining binding of 71% (binding; 1 µM).
`C[C@@H](c1ccc(-n2cnc3c(N)ncnc32)cc1)N1CCc2nn(C)c(Cc3ccccc3)c2C1=O` gave a remaining binding of 44% (binding; competition with immobilised ligand; 0.1 µM).
For `N[C@H]1CCN(c2nccc(-c3cnn4ncccc34)n2)C1`, the remaining binding was 88% (binding; 1 µM).
With `Nc1ncc2c(n1)-c1c([nH]c3ccc(C#CC4CC4)cc13)CCCC2` the remaining binding was 92% (binding; competition with immobilised ligand; 1 µM).
`CSc1cccnc1N1CCN(Cc2nc3ccccc3[nH]2)CC1` gave a remaining binding of 100% (cell-free assay; competition with immobilised ligand; 1 µM).
With `O=C(c1ccc(Nc2nccc(-c3cc4ccccc4s3)n2)cc1)N1CCC(N2CCCC2)CC1` the remaining binding was 73% (binding; competition with immobilised ligand; 1 µM).
The remaining binding of `c1cnn2ncc(-c3ccnc(N4CCC45COC5)n3)c2c1` is reported as 70% (binding; 1 µM).
For `CCCOc1ccc([C@@H]2[C@@H](C(=O)O)[C@H](c3ccc4c(c3)OCO4)CN2CC(=O)Nc2c(CC)cccc2CC)cc1`, the remaining binding was 90% (cell-free assay; competition with immobilised ligand; 1 µM).
With `O=C(c1ccc(Nc2ncc(Cl)c(-c3cc4ccccc4s3)n2)cc1)N1CCC(N2CCCC2)CC1` the remaining binding was 81% (binding; competition with immobilised ligand; 1 µM).
`N#CC1(c2ccccn2)CCN(Cc2cc(C(=O)N3CCCC3)c(=O)n3ccccc23)CC1` has a remaining binding of 100% (cell-free assay; competition with immobilised ligand; 1 µM).
The remaining binding of `COc1cnc(Nc2cccc(S(N)(=O)=O)c2)nc1N1CCN(c2ccccc2)C(=O)C1` is reported as 90% (binding; competition with immobilised ligand; 1 µM).
`O=C(NCC1CCOCC1)c1n[nH]cc1NC(=O)c1c(F)cccc1F` gave a remaining binding of 100% (binding; competition with immobilised ligand; 1 µM).
`COc1cc(-c2cn(C3CCc4ccccc4N(CC(F)(F)F)C3=O)nn2)ccc1-n1ccc(C)n1` (stereo not shown) has a remaining binding of 84% (cell-free assay; competition with immobilised ligand; 1 µM).
With `F[C@@H]1CCN(c2nccc(-c3cnn4ncccc34)n2)C1` the remaining binding was 100% (binding; 1 µM).
`O=C(Nc1cccnn1)N1CCC(=Cc2cccc(Oc3ccc(C(F)(F)F)cn3)c2)CC1` has a remaining binding of 95% (cell-free assay; competition with immobilised ligand; 1 µM).
With `COc1cnc(Nc2cccc(S(N)(=O)=O)c2)nc1N1CCN(c2ccccc2)CC1` the remaining binding was 83% (binding; competition with immobilised ligand; 1 µM).
